The values that follow come from ChEMBL document CHEMBL1671698, “Is the recommended once-daily dose of lamivudine optimal in West African HIV-infected children?” (Antimicrob Agents Chemother, 2010).

Data set [1] in a line: AUC (0 to tau) in HIV-1 infected children aged 6.9 years at 4 mg/kg, po every 12 hrs coadministered with nevirapine and stavudine by HPLC. Format: ADME, organism-based. Further details: dose 4 mg/kg, route oral. Particulars: human, plasma.
A short description of data set [2]: AUC (0 to tau) in HIV-1 infected children aged 2.5 to 4.8 years at 4 mg/kg, po every 12 hrs by HPLC. Type of data set: ADME, organism-based. Further details: dose 4 mg/kg, route oral. As to conditions: human, plasma.
Data set [3] is described as follows: Cmax in HIV-1 infected children aged 2.1 to 12.8 years at 4 mg/kg, po every 12 hrs coadministered with 8 mg/kg abacavir by HPLC. Further details: dose 4 mg/kg, route oral. Particulars: human, in vivo. Format: ADME, organism-based.
A short description of data set [4]: AUC (0 to tau) in HIV-1 infected children aged 2.1 to 12.8 years at 8 mg/kg, po every 24 hrs coadministered with 8 mg/kg abacavir by HPLC. Particulars: human, plasma.
A short description of data set [5]: Cmax in HIV-1 infected children aged 2.5 to 4.8 years at 4 mg/kg, po every 12 hrs by HPLC. Format: ADME, organism-based. Further details: dose 4 mg/kg, route oral. Particulars: human, in vivo.
Data set [6] is described as follows: AUC (0 to tau) in HIV-1 infected children aged 2.5 to 14 years at 8 mg/kg, po every 24 hrs coadministered with 240 mg/m2 of didanosine and efavirenz by HPLC. Format: ADME, organism-based. Further details: dose 8 mg/kg, route oral. Particulars: human, plasma. An outline of the steps: (§1)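 Treatment-naive children took once-daily oral lamivudine at 8 mg/kg (tablets or solution) at 6 p.m. without food, with didanosine 240 mg/m2 and weight-banded efavirenz. Blood was drawn after 15 days (38 children) or 2–5 months (11 children), either predose plus 1 and 3 h, or predose through 24 h. Plasma was kept at −70°C and assayed by HPLC-UV (LLOQ 0.025 mg/liter). Data were fitted with a two-compartment population model in NONMEM using FOCE.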

A short description of data set [7]: Cmax in HIV-1 infected children aged 8.5 to 12.3 years at 4 mg/kg, po every 12 hrs by HPLC. Format: ADME, organism-based. Further details: dose 4 mg/kg, route oral. As to conditions: human, in vivo.
A short description of data set [8]: AUC in HIV-1 infected children with body weight <17 kg at 8 mg/kg, po every 24 hrs coadministered with 240 mg/m2 of didanosine and efavirenz by HPLC. Format: ADME, organism-based. Further details: dose 8 mg/kg, route oral. Particulars: human, plasma.
A further data set has as its system Homo sapiens. Briefly: AUC in HIV-1 infected children with body weight <17 kg at 10 mg/kg, po every 24 hrs coadministered with 240 mg/m2 of didanosine and efavirenz by HPLC. Particulars: in vivo. Format: ADME, organism-based, Plasma. Further details: dose 10 mg/kg, route oral.
Data set [9] is described as follows: Cmax in HIV-1 infected children aged 6.9 years at 4 mg/kg, po every 12 hrs coadministered with nevirapine and stavudine by HPLC. Further details: dose 4 mg/kg, route oral. Particulars: human, in vivo. Type of data set: ADME, organism-based.
The nature of data set [10]: AUC (0 to tau) in HIV-1 infected children aged 2.1 to 12.8 years at 4 mg/kg, po every 12 hrs coadministered with 8 mg/kg abacavir by HPLC. As to conditions: human, plasma. Type of data set: ADME, organism-based.
Data set [11] in a line: Cmax in HIV-1 infected children aged 2.1 to 12.8 years at 8 mg/kg, po every 24 hrs coadministered with 8 mg/kg abacavir by HPLC. Particulars: human, in vivo.
Data set [12] in a line: Cmax in HIV-1 infected children aged 2.5 to 14 years at 8 mg/kg, po every 24 hrs coadministered with 240 mg/m2 of didanosine and efavirenz by HPLC. Type of data set: ADME, organism-based. As to conditions: human, in vivo. Further details: dose 8 mg/kg, route oral. The gist of the method: as §1
The nature of data set [13]: AUC (0 to tau) in HIV-1 infected children aged 8.5 to 12.3 years at 4 mg/kg, po every 12 hrs by HPLC. Further details: dose 4 mg/kg, route oral. As to conditions: human, plasma. Type of data set: ADME, organism-based.
Data set [14] in a line: AUC in HIV-1 infected children with body weight >17 kg at 8 mg/kg, po every 24 hrs coadministered with 240 mg/m2 of didanosine and efavirenz by HPLC. Format: ADME, organism-based. Particulars: human, plasma. Further details: dose 8 mg/kg, route oral.

For `Nc1ccn([C@@H]2CS[C@H](CO)O2)c(=O)n1` [LAMIVUDINE], the AUC tau at 12 h in data set [1] came out at 5420 ng·h/mL; in [2], 3710 ng·h/mL; in data set [10], 4440 ng·h/mL; in data set [13] it was 6540 ng·h/mL. Further, the Cmax in data set [3] worked out at 1110 ng/mL; in data set [5], 980 ng/mL; in data set [7], 1840 ng/mL; in [9] it was 1330 ng/mL; in data set [11], 2090 ng/mL; in data set [12], 1700 ng/mL. For the same molecule, the AUC tau at 24 h in data set [4] stood at 9800 ng·h/mL; in data set [6], 7800 ng·h/mL. Also, the results for the AUC at 24 h in [8] and in data set [14] were 8100 ng·h/mL and 9100 ng·h/mL, respectively. Besides, the AUC in the data set with Homo sapiens is 9800 ng·h/mL.

Usually Cmax stands for the peak of the concentration-time curve. As usually defined, the AUC is the area under the concentration-time curve, a measure of exposure.
